Calls of active or inactive are those of the source. No cut-off for these calls is given here.
Each compound was assayed on HeLa (assay: Induction of apoptosis in human HeLa cells assessed as increase in level of cleaved caspase-3 at 20 uM after 12 hrs by immunoblotting). Settings: not given.
Assay type: functional, cell-based

SMILES | Activity
O=C(Cn1cnc2scc(-c3ccc4ccccc4c3)c2c1=O)N/N=C/c1ccc(Cl)c([N+](=O)[O-])c1 | Active
Cc1cc(-c2csc3ncn(CC(=O)N/N=C/c4ccc(Cl)c(F)c4)c(=O)c23)ccc1Cl | Active
O=C(Cn1cnc2scc(-c3ccc(Cl)cc3)c2c1=O)N/N=C/c1ccc(Cl)c([N+](=O)[O-])c1 | Active

These compounds were tested on HeLa (assay: Cytotoxicity against human HeLa cells assessed as growth inhibition after 48 hrs by MTT assay). Settings: not given.
Assay type: functional, cell-based
How it was run: (§1)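 Dose-response MTT assay, 48 h exposure. Compounds run at multiple concentrations; IC50 taken as the concentration giving 50% growth inhibition. HEK-293T (human embryonic kidney cells transformed with adenovirus 5 DNA and SV40 large T-antigen) served as the normal-cell model.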

SMILES | IC50 [µM] | growth inhibition (GI)
O=C(Cn1cnc2scc(-c3ccc4ccccc4c3)c2c1=O)N/N=C/c1ccc(Cl)c([N+](=O)[O-])c1 | 24 | Dose-dependent effect
O=C(Cn1cnc2sc3c(c2c1=O)CCCCC3)N/N=C/c1ccc(Cl)c([N+](=O)[O-])c1 | 6 | 
O=C(Cn1cnc2sc3c(c2c1=O)CCCC3)N/N=C/c1ccccc1O | 40 | 
Cc1cc(-c2csc3ncn(CC(=O)N/N=C/c4ccc(Cl)c(F)c4)c(=O)c23)ccc1Cl | 15 | Dose-dependent effect
O=C(Cn1cnc2scc(-c3ccc(Cl)cc3)c2c1=O)N/N=C/c1ccc(Cl)c([N+](=O)[O-])c1 | 11 | Dose-dependent effect
O=C(Cn1cnc2scc(-c3ccccc3)c2c1=O)N/N=C/c1ccc(Cl)c([N+](=O)[O-])c1 | 11 | Dose-dependent effect

The compounds below were run on MDA-MB-231 (assay: Cytotoxicity against human MDA-MB-231 cells assessed as growth inhibition at 20 uM after 48 hrs by MTT assay). Settings: not given.
Assay type: functional
How it was run: (§2)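 Single-concentration screen at 20 µM. Cell growth inhibition read by standard MTT assay after 48 h treatment and expressed as inhibition ratio.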

SMILES | growth inhibition (GI)
O=C(Cn1cnc2scc(-c3ccc4ccccc4c3)c2c1=O)N/N=C/c1ccc(O)c(O)c1 | inactive

Same assay, conditions: MDA-MB-231, 48 h, read-out: GI

SMILES | inhibition of growth at 20 µM [%]
O=C(Cn1cnc2scc(-c3ccc4ccccc4c3)c2c1=O)N/N=C/c1ccc(Cl)c([N+](=O)[O-])c1 | 55
O=C(Cn1cnc2sc3c(c2c1=O)CCCCC3)N/N=C/c1ccc(Cl)c([N+](=O)[O-])c1 | 66
O=C(Cn1cnc2sc3c(c2c1=O)CCCC3)N/N=C/c1ccccc1O | 29
Cc1cc(-c2csc3ncn(CC(=O)N/N=C/c4ccc(Cl)c(F)c4)c(=O)c23)ccc1Cl | 74
O=C(Cn1cnc2scc(-c3ccc(Cl)cc3)c2c1=O)N/N=C/c1ccc(Cl)c([N+](=O)[O-])c1 | 78
O=C(Cn1cnc2scc(-c3ccccc3)c2c1=O)N/N=C/c1ccc(Cl)c([N+](=O)[O-])c1 | 29
Cc1csc2ncn(CC(=O)N/N=C/c3ccccc3O)c(=O)c12 | 30

The compounds below were run against Induced myeloid leukemia cell differentiation protein Mcl-1 (Homo sapiens) (UniProt Q07820) (assay: Inhibition of mouse/human MCL1 expressed in Escherichia coli BL21 at 1 uM to 50 uM using FAM-labeled Bid-BH3 as tracer by fluorescence polarization assay). Settings: not given.

SMILES | inhibition
O=C(Cn1cnc2scc(-c3ccc4ccccc4c3)c2c1=O)N/N=C/c1ccc(Cl)c([N+](=O)[O-])c1 | inactive
O=C(Cn1cnc2sc3c(c2c1=O)CCCCC3)N/N=C/c1ccc(Cl)c([N+](=O)[O-])c1 | inactive
O=C(Cn1cnc2sc3c(c2c1=O)CCCC3)N/N=C/c1ccccc1O | inactive
Cc1cc(-c2csc3ncn(CC(=O)N/N=C/c4ccc(Cl)c(F)c4)c(=O)c23)ccc1Cl | inactive
O=C(Cn1cnc2scc(-c3ccc(Cl)cc3)c2c1=O)N/N=C/c1ccc(Cl)c([N+](=O)[O-])c1 | inactive
O=C(Cn1cnc2scc(-c3ccccc3)c2c1=O)N/N=C/c1ccc(Cl)c([N+](=O)[O-])c1 | inactive
O=C(Cn1cnc2scc(-c3ccc4ccccc4c3)c2c1=O)N/N=C/c1ccc(O)c(O)c1 | inactive
Cc1csc2ncn(CC(=O)N/N=C/c3ccccc3O)c(=O)c12 | inactive

These compounds were tested on A549 (assay: Cytotoxicity against human A549 cells assessed as growth inhibition at 20 uM after 48 hrs by MTT assay). Settings: not given.
Assay type: functional
How it was run: as §2

SMILES | growth inhibition (GI)
O=C(Cn1cnc2sc3c(c2c1=O)CCCCC3)N/N=C/c1ccc(Cl)c([N+](=O)[O-])c1 | inactive
O=C(Cn1cnc2scc(-c3ccc4ccccc4c3)c2c1=O)N/N=C/c1ccc(O)c(O)c1 | inactive
Cc1csc2ncn(CC(=O)N/N=C/c3ccccc3O)c(=O)c12 | inactive

Same assay, conditions: A549, 48 h, read-out: GI

SMILES | inhibition of growth at 20 µM [%]
O=C(Cn1cnc2scc(-c3ccc4ccccc4c3)c2c1=O)N/N=C/c1ccc(Cl)c([N+](=O)[O-])c1 | 69
O=C(Cn1cnc2sc3c(c2c1=O)CCCC3)N/N=C/c1ccccc1O | 18
Cc1cc(-c2csc3ncn(CC(=O)N/N=C/c4ccc(Cl)c(F)c4)c(=O)c23)ccc1Cl | 51
O=C(Cn1cnc2scc(-c3ccc(Cl)cc3)c2c1=O)N/N=C/c1ccc(Cl)c([N+](=O)[O-])c1 | 58
O=C(Cn1cnc2scc(-c3ccccc3)c2c1=O)N/N=C/c1ccc(Cl)c([N+](=O)[O-])c1 | 66

Each compound was assayed on HeLa (assay: Induction of apoptosis in human HeLa cells assessed as increase in level of cleaved PARP at 20 uM after 12 hrs by immunoblotting). Settings: not given.
Assay type: functional, cell-based

SMILES | Activity
O=C(Cn1cnc2scc(-c3ccc4ccccc4c3)c2c1=O)N/N=C/c1ccc(Cl)c([N+](=O)[O-])c1 | Active
Cc1cc(-c2csc3ncn(CC(=O)N/N=C/c4ccc(Cl)c(F)c4)c(=O)c23)ccc1Cl | Active
O=C(Cn1cnc2scc(-c3ccc(Cl)cc3)c2c1=O)N/N=C/c1ccc(Cl)c([N+](=O)[O-])c1 | Active

The compounds below were run on HeLa (assay: Induction of apoptosis in human HeLa cells assessed as sub-diploid DNA content at 20 uM after 24 hrs using PI staining by flow cytometry (reference value: 6%)). Settings: not given.
Assay type: functional

SMILES | Activity [%]
O=C(Cn1cnc2scc(-c3ccc4ccccc4c3)c2c1=O)N/N=C/c1ccc(Cl)c([N+](=O)[O-])c1 | 20
Cc1cc(-c2csc3ncn(CC(=O)N/N=C/c4ccc(Cl)c(F)c4)c(=O)c23)ccc1Cl | 27
O=C(Cn1cnc2scc(-c3ccc(Cl)cc3)c2c1=O)N/N=C/c1ccc(Cl)c([N+](=O)[O-])c1 | 22

These compounds were tested on HeLa (assay: Induction of apoptosis in human HeLa cells at 20 uM after 24 hrs using PI staining by flow cytometry relative to control). Settings: not given.
Assay type: functional

SMILES | Activity [%]
O=C(Cn1cnc2sc3c(c2c1=O)CCCCC3)N/N=C/c1ccc(Cl)c([N+](=O)[O-])c1 | 6
O=C(Cn1cnc2scc(-c3ccccc3)c2c1=O)N/N=C/c1ccc(Cl)c([N+](=O)[O-])c1 | 8

What follows are compounds tested against Induced myeloid leukemia cell differentiation protein Mcl-1 (Homo sapiens) (UniProt Q07820) (assay: Inhibition of mouse/human MCL1 expressed in Escherichia coli BL21 at 50 uM using FAM-labeled Bid-BH3 as tracer by fluorescence polarization assay). Settings: not given.

SMILES | inhibition [%]
Cc1cc(-c2csc3ncn(CC(=O)N/N=C/c4ccc(Cl)c(F)c4)c(=O)c23)ccc1Cl | 40
O=C(Cn1cnc2scc(-c3ccc4ccccc4c3)c2c1=O)N/N=C/c1ccc(O)c(O)c1 | 40
Cc1csc2ncn(CC(=O)N/N=C/c3ccccc3O)c(=O)c12 | 40

Each compound was assayed on MDA-MB-231 (assay: Cytotoxicity against human MDA-MB-231 cells assessed as growth inhibition after 48 hrs by MTT assay). Settings: not given.
Assay type: functional, cell-based
How it was run: as §1

SMILES | growth inhibition (GI)
O=C(Cn1cnc2scc(-c3ccc4ccccc4c3)c2c1=O)N/N=C/c1ccc(Cl)c([N+](=O)[O-])c1 | Dose-dependent effect
Cc1cc(-c2csc3ncn(CC(=O)N/N=C/c4ccc(Cl)c(F)c4)c(=O)c23)ccc1Cl | Dose-dependent effect
O=C(Cn1cnc2scc(-c3ccc(Cl)cc3)c2c1=O)N/N=C/c1ccc(Cl)c([N+](=O)[O-])c1 | Dose-dependent effect
O=C(Cn1cnc2scc(-c3ccccc3)c2c1=O)N/N=C/c1ccc(Cl)c([N+](=O)[O-])c1 | Dose-dependent effect

Same assay, conditions: MDA-MB-231, 48 h

SMILES | IC50 [µM]
O=C(Cn1cnc2scc(-c3ccc4ccccc4c3)c2c1=O)N/N=C/c1ccc(Cl)c([N+](=O)[O-])c1 | 20
O=C(Cn1cnc2sc3c(c2c1=O)CCCCC3)N/N=C/c1ccc(Cl)c([N+](=O)[O-])c1 | 23
O=C(Cn1cnc2sc3c(c2c1=O)CCCC3)N/N=C/c1ccccc1O | 16
Cc1cc(-c2csc3ncn(CC(=O)N/N=C/c4ccc(Cl)c(F)c4)c(=O)c23)ccc1Cl | 16
O=C(Cn1cnc2scc(-c3ccc(Cl)cc3)c2c1=O)N/N=C/c1ccc(Cl)c([N+](=O)[O-])c1 | 32
O=C(Cn1cnc2scc(-c3ccccc3)c2c1=O)N/N=C/c1ccc(Cl)c([N+](=O)[O-])c1 | 20

The compounds below were run on HEK-293T (assay: Cytotoxicity against human HEK293T cells assessed as growth inhibition after 48 hrs by MTT assay). Settings: not given.
Assay type: cell-based
How it was run: as §1

SMILES | IC50 [µM]
O=C(Cn1cnc2scc(-c3ccc4ccccc4c3)c2c1=O)N/N=C/c1ccc(Cl)c([N+](=O)[O-])c1 | > 50
O=C(Cn1cnc2sc3c(c2c1=O)CCCCC3)N/N=C/c1ccc(Cl)c([N+](=O)[O-])c1 | > 50
O=C(Cn1cnc2sc3c(c2c1=O)CCCC3)N/N=C/c1ccccc1O | > 50
Cc1cc(-c2csc3ncn(CC(=O)N/N=C/c4ccc(Cl)c(F)c4)c(=O)c23)ccc1Cl | > 50
O=C(Cn1cnc2scc(-c3ccc(Cl)cc3)c2c1=O)N/N=C/c1ccc(Cl)c([N+](=O)[O-])c1 | > 50
O=C(Cn1cnc2scc(-c3ccccc3)c2c1=O)N/N=C/c1ccc(Cl)c([N+](=O)[O-])c1 | > 50

What follows are compounds tested on A549 (assay: Cytotoxicity against human A549 cells assessed as growth inhibition after 48 hrs by MTT assay). Settings: not given.
Assay type: functional, cell-based
How it was run: as §1

SMILES | growth inhibition (GI)
O=C(Cn1cnc2scc(-c3ccc4ccccc4c3)c2c1=O)N/N=C/c1ccc(Cl)c([N+](=O)[O-])c1 | Dose-dependent effect
Cc1cc(-c2csc3ncn(CC(=O)N/N=C/c4ccc(Cl)c(F)c4)c(=O)c23)ccc1Cl | Dose-dependent effect
O=C(Cn1cnc2scc(-c3ccc(Cl)cc3)c2c1=O)N/N=C/c1ccc(Cl)c([N+](=O)[O-])c1 | Dose-dependent effect
O=C(Cn1cnc2scc(-c3ccccc3)c2c1=O)N/N=C/c1ccc(Cl)c([N+](=O)[O-])c1 | Dose-dependent effect

Same assay, conditions: A549, 48 h

SMILES | IC50 [µM]
O=C(Cn1cnc2scc(-c3ccc4ccccc4c3)c2c1=O)N/N=C/c1ccc(Cl)c([N+](=O)[O-])c1 | 13
O=C(Cn1cnc2sc3c(c2c1=O)CCCCC3)N/N=C/c1ccc(Cl)c([N+](=O)[O-])c1 | > 50
O=C(Cn1cnc2sc3c(c2c1=O)CCCC3)N/N=C/c1ccccc1O | > 50
Cc1cc(-c2csc3ncn(CC(=O)N/N=C/c4ccc(Cl)c(F)c4)c(=O)c23)ccc1Cl | 17
O=C(Cn1cnc2scc(-c3ccc(Cl)cc3)c2c1=O)N/N=C/c1ccc(Cl)c([N+](=O)[O-])c1 | 20
O=C(Cn1cnc2scc(-c3ccccc3)c2c1=O)N/N=C/c1ccc(Cl)c([N+](=O)[O-])c1 | 16

What follows are compounds tested on HeLa (assay: Cytotoxicity against human HeLa cells assessed as growth inhibition at 20 uM after 48 hrs by MTT assay). Settings: not given.
Assay type: functional
How it was run: as §2

SMILES | growth inhibition (GI)
O=C(Cn1cnc2scc(-c3ccc4ccccc4c3)c2c1=O)N/N=C/c1ccc(O)c(O)c1 | inactive
Cc1csc2ncn(CC(=O)N/N=C/c3ccccc3O)c(=O)c12 | inactive

Same assay, conditions: read-out: GI

SMILES | inhibition of growth at 20 µM [%]
O=C(Cn1cnc2scc(-c3ccc4ccccc4c3)c2c1=O)N/N=C/c1ccc(Cl)c([N+](=O)[O-])c1 | 69
O=C(Cn1cnc2sc3c(c2c1=O)CCCCC3)N/N=C/c1ccc(Cl)c([N+](=O)[O-])c1 | 96
O=C(Cn1cnc2sc3c(c2c1=O)CCCC3)N/N=C/c1ccccc1O | 34
Cc1cc(-c2csc3ncn(CC(=O)N/N=C/c4ccc(Cl)c(F)c4)c(=O)c23)ccc1Cl | 52
O=C(Cn1cnc2scc(-c3ccc(Cl)cc3)c2c1=O)N/N=C/c1ccc(Cl)c([N+](=O)[O-])c1 | 74
O=C(Cn1cnc2scc(-c3ccccc3)c2c1=O)N/N=C/c1ccc(Cl)c([N+](=O)[O-])c1 | 64

Source: ChEMBL document CHEMBL1909506, “Synthesis and anti-tumor activities of N'-benzylidene-2-(4-oxothieno[2,3-d]pyrimidin-3(4H)-yl)acetohydrazone derivatives” (Bioorg Med Chem Lett, 2011)
